Assay outcomes deposited in PubChem by several laboratories.
HSV replic up: increases HSV replication in cells. HSV replication augmentation in cells, fold increase. maximum fold increase. actives 0.005% (n = 220,000); in the data active = maximum fold increase above about 1.5; tested in PC3 cells
Tb hexokinase: blocks Trypanosoma brucei hexokinase 1 activity; actives 0.11% (n = 220,000); recombinant TbHK1, G6PDH-coupled NADH A340; inhibition, % at 10 µM; AID 1430;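 active = inhibition of 50% or more in the single-dose primary screen; inactive = inhibition below 50%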
Dynein transport: blocks dynein driven cargo transport along microtubules | 3617.4 mouse cells, GR-EGFP nuclear translocation imaging; test concentration mostly 20 µM; stimulated with dexamethasone, 1 µM; hits give low values | z-score, hits read low | actives 0.47% (n = 220,000) | AID 1381;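 active = plate z-score of nuclear minus cytoplasmic receptor signal below a set negative limit, without overly bright fluorescence or cell loss, cut at about -3.5 in these data, passing the limit was not always enough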;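 also: z-score of nuclear minus cytoplasmic ring GR-EGFP intensity difference per well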
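Schedule: 48 h induction, then 1 h compound, then 30 min agonist, 37 °C. Buffer or medium: tetracycline-free induction medium containing charcoal-stripped FBS. Reagent: 1.0 µM final dexamethasone stimulus. Evaluation: nuclear versus cytoplasmic GR-EGFP signal, averaged per well. Signal: high-content fluorescence imaging after fixation.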
HKDC1 inhibitor: blocks human hexokinase HKDC1 activity; Q2TB90; recombinant HKDC1, G6PDH/diaphorase resazurin coupled fluorescence; inhibition, % at 20 µM; actives 0.16% (n = 340,000);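 active = inhibition above about 35% when tested at 20 µM, limit read from the data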;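 also: plate controls were DMSO wells with enzyme for no effect and DMSO wells lacking enzyme for full effect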
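Assay system: recombinant HKDC1 hexokinase; detection: coupled resazurin fluorescence, excitation 525 nm, emission 613 nm; benchmarks: DMSO-plus-enzyme-mix negative control, buffer-substituted positive control; compound dosing: single 20 µM dose; schedule: 90 min at room temperature in dark; also added: glucose plus 1 mM ATP as hexokinase substrates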
Autophagy mod: alters autophagy in cells | actives 0.98% (n = 190,000) | calls only at 10 µM (by protocol) | MEF GFP-LC3 puncta imaging; test concentration mostly 10 µM;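 active = percentage of spot-positive cells more than 3 SD above its plate mean, without a fluorescence outlier flag or 80% toxicity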;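 also: spot-positive cell cutoff set from DMSO-treated cells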
PERK inhibitor: blocks human PERK kinase; CHO PERK-DD fusion, SEAP luminescence translation reporter; actives 0.17% (n = 220,000); inhibition, % at 5.6 µM; AID 1416;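 active = inhibition above the mean inhibition of all tested compounds plus 3 SD, set separately per screening campaign, cut at about 2.9% in these data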;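 also: PERK kinase domain activated by AP20187 dimerizer at 100 nM; 0% = DMSO with dimerizer and 100% = rapamycin at 8.4 µM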
HKDC1 act conf: HKDC1 (human) activation, single-dose confirmed; shares compounds with HKDC1 inhibitor; recombinant HKDC1, G6PDH/diaphorase resazurin fluorescence; hits give low values; inhibition, % at 20 µM; actives 14% (n = 740); AID 504708;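 active = inhibition at or below a set negative limit, negative inhibition meaning the enzyme was activated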
Active calls of the source: *. Hits are enriched below; roughly 1.2% of the tested compounds scored in any of these assays.

Results for C=CCNC(=S)N/N=C(\C)c1ccccn1 ?
HSV replic up: inactive; Tb hexokinase: -4; Dynein transport: 0.3; HKDC1 inhibitor: -44; Autophagy mod: inactive; PERK inhibitor: 2; HKDC1 act conf: -6

Results for COc1ccc(C(=O)/C=C/c2cccs2)c(OC(=O)N2CCOCC2)c1 ?
HSV replic up: inactive; Tb hexokinase: -28; Dynein transport: -2.4; HKDC1 inhibitor: -2; Autophagy mod: inactive; PERK inhibitor: -1

Results for Cc1ccc(NC(=O)c2cc(N3C(=O)CCC3=O)ccc2N2CCCCC2)cc1 ?
HSV replic up: inactive; Tb hexokinase: -2; Dynein transport: 1.2; HKDC1 inhibitor: -6; Autophagy mod: inactive; PERK inhibitor: 1

What do the screens show for `CCN1CCN(C(=O)CCn2c(=O)c3cccn3c3cccnc32)CC1`?
HKDC1 inhibitor: -2

What do the screens show for `O=C(O)c1cc(O)c2c(c1)[C@H]([C@H]1c3cc(C(=O)O)cc(O)c3C(=O)c3c(O[C@@H]4O[C@H](CO)[C@@H](O)[C@H](O)[C@H]4O)cccc31)c1cccc(OC3O[C@H](CO)[C@@H](O)[C@H](O)[C@H]3O)c1C2=O` (some centres not stated)?
HKDC1 inhibitor: 87*; HKDC1 act conf: 52

What do the screens show for `[S-]c1nnc(-c2ccc(Br)cc2)n1-c1ccccc1.[Zn+2]`?
HKDC1 inhibitor: 49*; HKDC1 act conf: 26

How did O=C(CSc1nc2nc(-c3cccs3)cc(C(F)(F)F)c2c(=O)[nH]1)C(F)(F)F do in these assays?
HKDC1 inhibitor: 4

How did CCOc1cc(NC(=O)C2CC2)c(OCC)cc1NC(=O)c1cccc(F)c1 do in these assays?
HKDC1 inhibitor: -4

Results for O=C1C=C(Nc2ccccc2C(=O)O)c2ccccc2C1=O ?
HSV replic up: inactive; Tb hexokinase: -21; Dynein transport: -0.7; HKDC1 inhibitor: 46*; PERK inhibitor: 0; HKDC1 act conf: 44

How did CC(=O)C1=C(Nc2ccccc2)CC(C)(O)C(C(C)=O)C1c1ccccc1 (configuration not stated) do in these assays?
HSV replic up: inactive; Tb hexokinase: -40; Dynein transport: 1.2; HKDC1 inhibitor: -1; PERK inhibitor: 2

How did C[C@H](CO)N1C[C@H](C)[C@@H](CN(C)S(C)(=O)=O)Oc2c(NC(=O)Nc3ccccc3)cccc2C1=O do in these assays?
HKDC1 inhibitor: -6

What do the screens show for `CCOC(=O)c1ccc(N2N=C(C)/C(=C/C=C/c3ccco3)C2=O)cc1`?
HSV replic up: inactive; Tb hexokinase: -10; Dynein transport: -2.3; HKDC1 inhibitor: -1; Autophagy mod: inactive; PERK inhibitor: 0
